Test results published in ChEMBL document CHEMBL1641462, “Synthesis and in vivo evaluation of ¹⁸F-fluoroethyl GF120918 and XR9576 as positron emission tomography probes for assessing the function of drug efflux transporters” (Bioorg Med Chem, 2011).

Legend:
[1] = system: Brain; assay: Biodistribution in FVB mouse brain assessed per gram of tissue at 1 to 4.8 MBq, iv after 5 mins; assay type: ADME, organism-based; details: in vivo
How it was run: (§1)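 Male FVB mice (8–10 weeks, 25–29 g) received tracer iv (1.0–4.8 MBq, 7.1–34 pmol). Killed by cervical dislocation at 5, 15, 30, 60 or 90 min. Blood taken by heart puncture; tissues dissected, weighed and gamma-counted. Activity decay-corrected to injection time and given as %ID/g; mean ± SD, n = 4 per time point.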

[2] = system: Brain; assay: Biodistribution in P-gp/BCRP knockout mouse brain at 3.3 to 4.9 MBq, iv after up to 60 mins; assay type: ADME, organism-based; details: in vivo, 1 h
[3] = system: Lung; assay: Biodistribution in FVB mouse lung assessed per gram of tissue at 1 to 4.8 MBq, iv after 90 mins; assay type: ADME, organism-based; details: in vivo, 1.5 h; how it was run: as §1
[4] = system: Lung; assay: Biodistribution in FVB mouse lung assessed per gram of tissue at 1 to 4.8 MBq, iv after 30 mins; assay type: ADME, organism-based; details: in vivo, 0.5 h; how it was run: as §1
[5] = system: Spleen; assay: Biodistribution in FVB mouse spleen assessed per gram of tissue at 1 to 4.8 MBq, iv after 5 mins; assay type: ADME, organism-based; details: in vivo
How it was run: (§2)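 Male FVB mice (8–10 weeks, 25–29 g) given tracer 1.0–4.8 MBq/7.1–34 pmol iv; killed by cervical dislocation at set times (n = 4 per group). Blood by heart puncture; tissues dissected, weighed and gamma counted. Radioactivity decay-corrected to injection time, expressed as %ID/g, mean ± SD.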

[6] = Biodistribution in FVB mouse small intestine assessed per gram of tissue at 1 to 4.8 MBq, iv after 90 mins; assay type: ADME, organism-based; details: in vivo, 1.5 h; how it was run: as §2
[7] = system: Lung; assay: Biodistribution in FVB mouse lung assessed per gram of tissue at 1 to 4.8 MBq, iv after 15 mins; assay type: ADME, organism-based; details: in vivo, 0.25 h; how it was run: as §1
[8] = system: Brain; assay: Biodistribution in FVB mouse brain assessed per gram of tissue at 1 to 4.8 MBq, iv after 90 mins; assay type: ADME, organism-based; details: in vivo, 1.5 h; how it was run: as §1
[9] = system: Brain; assay: Biodistribution in FVB mouse brain assessed per gram of tissue at 1 to 4.8 MBq, iv after 15 mins; assay type: ADME, organism-based; details: in vivo, 0.25 h; how it was run: as §1
[10] = system: Blood; assay: Biodistribution in FVB mouse blood assessed per gram of tissue at 1 to 4.8 MBq, iv after 60 mins; assay type: ADME, organism-based; details: in vivo, 1 h; how it was run: as §1
[11] = Fold increase in testis-to-blood ratio of drug level in FVB mouse at 1 to 4.8 MBq, iv co-administered with 5 mg/kg, iv of GF120918; details: testis and blood, with GF120918, 5 mg/kg iv
[12] = system: Blood; assay: Biodistribution in FVB mouse blood assessed per gram of tissue at 1 to 4.8 MBq, iv after 5 mins; assay type: ADME, organism-based; details: in vivo; how it was run: as §1
[13] = system: Pancreas; assay: Biodistribution in FVB mouse pancreas assessed per gram of tissue at 1 to 4.8 MBq, iv after 15 mins; assay type: ADME, organism-based; details: in vivo, 0.25 h; how it was run: as §2
[14] = system: Brain; assay: Biodistribution in FVB mouse brain assessed per gram of tissue at 1 to 4.8 MBq, iv after 60 mins; assay type: ADME, organism-based; details: in vivo, 1 h; how it was run: as §1
[15] = system: Blood; assay: AUC (0 to 60 mins) in BCRP knockout mouse blood at 2.8 to 5.6 MBq, iv; assay type: ADME, tissue-based
How it was run: (§3)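 Small-animal PET in male wild-type and knockout mice under isoflurane (1.0–1.5%), prone on the scanner bed. Tracer (2.8–5.6 MBq, 20–40 pmol) given iv, with or without co-injected GF120918 at 5 mg/kg. Dynamic 60-min list-mode scan. Decay-corrected SUV read from ROIs on brain, and on the ventricular cavity for blood. AUC taken over 0–60 min in SUV·min; n = 4 per group.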

[16] = Biodistribution in FVB mouse small intestine assessed per gram of tissue at 1 to 4.8 MBq, iv after 30 mins; assay type: ADME, organism-based; details: in vivo, 0.5 h; how it was run: as §2
[17] = system: Bone; assay: Biodistribution in FVB mouse bone assessed per gram of tissue at 1 to 4.8 MBq, iv after 5 mins; assay type: ADME, organism-based, Bone element; details: in vivo; how it was run: as §1
[18] = system: Pancreas; assay: Biodistribution in FVB mouse pancreas assessed per gram of tissue at 1 to 4.8 MBq, iv after 60 mins; assay type: ADME, organism-based; details: in vivo, 1 h; how it was run: as §2
[19] = system: Spleen; assay: Biodistribution in FVB mouse spleen assessed per gram of tissue at 1 to 4.8 MBq, iv after 90 mins; assay type: ADME, organism-based; details: in vivo, 1.5 h; how it was run: as §2
[20] = Fold increase in brain-to-blood ratio of drug level in FVB mouse at 1 to 4.8 MBq, iv co-administered with 5 mg/kg, iv of GF120918; details: brain and blood, with GF120918, 5 mg/kg iv
[21] = system: Muscle tissue; assay: Biodistribution in FVB mouse muscle assessed per gram of tissue at 1 to 4.8 MBq, iv after 30 mins; assay type: ADME, organism-based; details: in vivo, 0.5 h; how it was run: as §1
[22] = system: Blood; assay: AUC (0 to 60 mins) in wild type mouse blood at 2.8 to 5.6 MBq, iv; assay type: ADME, tissue-based; how it was run: as §3
[23] = system: Liver; assay: Biodistribution in FVB mouse liver assessed per gram of tissue at 1 to 4.8 MBq, iv after 90 mins; assay type: ADME, organism-based; details: in vivo, 1.5 h; how it was run: as §1
[24] = system: Heart; assay: Biodistribution in FVB mouse heart assessed per gram of tissue at 1 to 4.8 MBq, iv after 5 mins; assay type: ADME, organism-based; details: in vivo; how it was run: as §1
[25] = system: Blood; assay: AUC (0 to 60 mins) in P-gp knockout mouse blood at 2.8 to 5.6 MBq, iv; assay type: ADME, tissue-based; how it was run: as §3
[26] = system: Brain; assay: AUC (0 to 60 mins) in P-gp/BCRP knockout mouse brain at 2.8 to 5.6 MBq, iv; assay type: ADME, organism-based; details: in vivo; how it was run: as §3
[27] = system: Brain; assay: Biodistribution in BCRP knockout mouse brain at 3.3 to 4.9 MBq, iv after up to 60 mins; assay type: ADME, organism-based; details: in vivo, 1 h
[28] = system: Bone; assay: Biodistribution in FVB mouse bone assessed per gram of tissue at 1 to 4.8 MBq, iv after 30 mins; assay type: ADME, organism-based, Bone element; details: in vivo, 0.5 h; how it was run: as §1
[29] = system: Muscle tissue; assay: Biodistribution in FVB mouse muscle assessed per gram of tissue at 1 to 4.8 MBq, iv after 90 mins; assay type: ADME, organism-based; details: in vivo, 1.5 h; how it was run: as §1
[30] = system: Bone; assay: Biodistribution in FVB mouse bone assessed per gram of tissue at 1 to 4.8 MBq, iv after 60 mins; assay type: ADME, organism-based, Bone element; details: in vivo, 1 h; how it was run: as §1
[31] = system: Heart; assay: Biodistribution in FVB mouse heart assessed per gram of tissue at 1 to 4.8 MBq, iv after 30 mins; assay type: ADME, organism-based; details: in vivo, 0.5 h; how it was run: as §1
[32] = system: Spleen; assay: Biodistribution in FVB mouse spleen assessed per gram of tissue at 1 to 4.8 MBq, iv after 15 mins; assay type: ADME, organism-based; details: in vivo, 0.25 h; how it was run: as §2
[33] = system: Kidney; assay: Biodistribution in FVB mouse kidney assessed per gram of tissue at 1 to 4.8 MBq, iv after 30 mins; assay type: ADME, organism-based; details: in vivo, 0.5 h; how it was run: as §1
[34] = system: Bone; assay: Biodistribution in FVB mouse bone assessed per gram of tissue at 1 to 4.8 MBq, iv after 90 mins; assay type: ADME, organism-based, Bone element; details: in vivo, 1.5 h; how it was run: as §1
[35] = system: Blood; assay: Biodistribution in FVB mouse blood assessed per gram of tissue at 1 to 4.8 MBq, iv after 30 mins; assay type: ADME, organism-based; details: in vivo, 0.5 h; how it was run: as §1
[36] = system: Brain; assay: Ratio of AUC (0 to 60 mins) in P-gp knockout mouse brain to AUC (0 to 60 mins) in wild type mouse brain at 2.8 to 5.6 MBq, iv; assay type: ADME, organism-based; details: in vivo
[37] = system: Spleen; assay: Biodistribution in FVB mouse spleen assessed per gram of tissue at 1 to 4.8 MBq, iv after 60 mins; assay type: ADME, organism-based; details: in vivo, 1 h; how it was run: as §2
[38] = system: Muscle tissue; assay: Biodistribution in FVB mouse muscle assessed per gram of tissue at 1 to 4.8 MBq, iv after 15 mins; assay type: ADME, organism-based; details: in vivo, 0.25 h; how it was run: as §1
[39] = system: Muscle tissue; assay: Biodistribution in FVB mouse muscle assessed per gram of tissue at 1 to 4.8 MBq, iv after 5 mins; assay type: ADME, organism-based; details: in vivo; how it was run: as §1

| Drug uptake [1] [% ID/g] | Activity [2] | Drug uptake [3] [% ID/g] | Drug uptake [4] [% ID/g] | Drug uptake [5] [% ID/g] | Drug uptake [6] [% ID/g] | Drug uptake [7] [% ID/g] | Drug uptake [8] [% ID/g] | Drug uptake [9] [% ID/g] | Drug uptake [10] [% ID/g] | Fold increase [11] | Drug uptake [12] [% ID/g] | Drug uptake [13] [% ID/g] | Drug uptake [14] [% ID/g] | AUC [15] [SUV·min] | Drug uptake [16] [% ID/g] | Drug uptake [17] [% ID/g] | Drug uptake [18] [% ID/g] | Drug uptake [19] [% ID/g] | Fold increase [20] | SMILES | other results |
| --- | --- | --- | --- | --- | --- | --- | --- | --- | --- | --- | --- | --- | --- | --- | --- | --- | --- | --- | --- | --- | --- |
| 0.13 | Active | 15.76 | 17.89 | 5.12 | 24.45 | 20.55 | 0.1 | 0.11 | 0.61 | 5 | 1.39 | 8.27 | 0.1 | 42.2 | 14.09 | 2.17 | 12.45 | 7.42 | 10 | COc1cc(NC(=O)c2cnc3ccccc3c2)c(C(=O)Nc2ccc(CCN3CCc4cc(OC)c(OCC[18F])cc4C3)cc2)cc1OC | Drug uptake [21]: 1.04 % ID/g; AUC [22]: 33.2 SUV·min; Drug uptake [23]: 22.18 % ID/g; Drug uptake [24]: 7.44 % ID/g; AUC [25]: 45 SUV·min; AUC [26]: 32.9 SUV·min; Activity [27]: Active; Drug uptake [28]: 1.45 % ID/g; Drug uptake [29]: 0.68 % ID/g; Drug uptake [30]: 1.62 % ID/g; Drug uptake [31]: 2.86 % ID/g; Drug uptake [32]: 6.73 % ID/g; Drug uptake [33]: 11.34 % ID/g; Drug uptake [34]: 1.45 % ID/g; Drug uptake [35]: 0.63 % ID/g; Ratio AUC [36]: 2.3; Drug uptake [37]: 7.18 % ID/g; Drug uptake [38]: 1.61 % ID/g; Drug uptake [39]: 2.23 % ID/g |
| 0.18 | Active | 4.09 | 7.21 | 4.76 | 17.15 | 13.32 | 0.13 | 0.16 | 0.4 | 7 | 1.39 | 9.68 | 0.17 | 25.3 | 7.6 | 1.99 | 15.14 | 4.71 | 10 | COc1cc2c(cc1OC)CN(CCc1ccc(NC(=O)c3cccc4c(=O)c5cccc(OCC[18F])c5[nH]c34)cc1)CC2 | Drug uptake [21]: 0.62 % ID/g; AUC [22]: 25.6 SUV·min; Drug uptake [23]: 14.82 % ID/g; Drug uptake [24]: 6.65 % ID/g; AUC [25]: 23.5 SUV·min; AUC [26]: 39.8 SUV·min; Activity [27]: Active; Drug uptake [28]: 1.63 % ID/g; Drug uptake [29]: 0.38 % ID/g; Drug uptake [30]: 1.43 % ID/g; Drug uptake [31]: 1.38 % ID/g; Drug uptake [32]: 5.34 % ID/g; Drug uptake [33]: 19.45 % ID/g; Drug uptake [34]: 1.3 % ID/g; Drug uptake [35]: 0.65 % ID/g; Ratio AUC [36]: 2.4; Drug uptake [37]: 5.74 % ID/g; Drug uptake [38]: 1.18 % ID/g; Drug uptake [39]: 1.75 % ID/g |
